Assay results: ChEMBL document CHEMBL4610005, “Discovery of a new class of PROTAC BRD4 degraders based on a dihydroquinazolinone derivative and lenalidomide/pomalidomide” (Bioorg Med Chem, 2020)
The source made the active and inactive calls. The calls are words filed in the database; no cut-off is given here.

Assays:
[1] = target: T1, Bromodomain-containing protein 4 (Homo sapiens, UniProt O60885); details: at 500 nM
Raji = assay: Antiproliferative activity against human Raji cells assessed as reduction in cell viability at 2.5 uM incubated for 72 hrs by cell titer glo assay; type: functional, cell-based
Procedure, shortened: (§1)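 Cells seeded and held 24 h at 37 °C, 5% CO2, then exposed to compound at a single 2.5 μM for 72 h under the same conditions. Viability was read by CellTiter-Glo luminescence after 10 min shaking and 2 min signal stabilisation at room temperature. Percent inhibition is the mean of three independent experiments.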

HL-60 = assay: Antiproliferative activity against human HL60 cells assessed as reduction in cell viability at 2.5 uM incubated for 72 hrs by cell titer glo assay; type: functional, cell-based
Procedure, shortened: as §1

THP-1 [2] = assay: Antiproliferative activity against human THP1 cells assessed as reduction in cell viability incubated for 72 hrs by cell titer glo assay; type: functional, cell-based; details: THP-1, 72 h
Procedure, shortened: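 THP-1 cells were seeded and held 24 h at 37 °C, 5% CO2, then given serially diluted compound in medium for 72 h. Proliferation was read by CellTiter-Glo luminescence. IC50 was fitted from the dose-response and reported as mean ± SD of three independent assays.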

[3] = target: T1, Bromodomain-containing protein 4
[4] = target: T2, Protein cereblon/Bromodomain-containing protein 4 (Homo sapiens) (UniProt O60885+Q96SW2); assay: Protac activity at CRBN/BRD4 in human THP1 cells assessed as decrease in c-Myc suppression at 1 uM incubated for 3 hrs by Western blot analysis; type: cell-based; details: THP-1
Procedure, shortened: (§2)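 THP-1 cells were plated at 2×10^6 cells/well and treated for 3 h. Lysis was in RIPA buffer with protease inhibitors. 30 μg of lysate per lane was run on SDS-PAGE and blotted to PVDF. Membranes were probed with antibodies to BRD4 and c-Myc, with GAPDH as loading control.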

THP-1 [5] = assay: Antiproliferative activity against human THP1 cells assessed as reduction in cell viability at 2.5 uM incubated for 72 hrs by cell titer glo assay; type: functional, cell-based
Procedure, shortened: as §1

[6] = target: T1, Bromodomain-containing protein 4; remark: listed apart in the source
[7] = target: T2, Protein cereblon/Bromodomain-containing protein 4 (Homo sapiens); assay: Protac activity at CRBN/BRD4 in human THP1 cells assessed as increase in BRD4 degradation at 3 uM incubated for 3 hrs by Western blot analysis; type: cell-based; details: THP-1
Procedure, shortened: as §2

T2 sequence (Q96SW2 whole entry, looked up, other chains not shown): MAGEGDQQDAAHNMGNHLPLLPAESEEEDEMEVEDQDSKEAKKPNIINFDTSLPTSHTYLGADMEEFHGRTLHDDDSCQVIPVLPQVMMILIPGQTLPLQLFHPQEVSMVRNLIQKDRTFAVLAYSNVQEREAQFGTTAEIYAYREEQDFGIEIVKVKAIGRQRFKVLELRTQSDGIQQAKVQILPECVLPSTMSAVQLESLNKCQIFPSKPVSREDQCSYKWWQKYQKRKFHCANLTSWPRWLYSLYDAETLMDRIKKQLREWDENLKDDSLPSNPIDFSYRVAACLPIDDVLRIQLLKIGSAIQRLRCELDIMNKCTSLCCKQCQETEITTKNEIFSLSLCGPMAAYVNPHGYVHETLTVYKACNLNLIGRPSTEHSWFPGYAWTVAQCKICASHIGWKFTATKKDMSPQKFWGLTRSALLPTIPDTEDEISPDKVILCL

Row | SMILES | inhibition [1] | inhibition (Raji) | inhibition (HL-60) | IC50 (THP-1 [2]) | IC50 [3] | Activity [4] | inhibition (THP-1 [5]) | IC50 [6] | Activity [7]
1 | Cc1noc(C)c1-c1ccc2c(c1)C(c1ccccc1)N(Cc1cn(CCOCC(=O)Nc3cccc4c3C(=O)N(C3CCC(=O)NC3=O)C4=O)nn1)C(=O)N2C (stereo unspecified) | 99% | Active | Active | 810 nM | 41.8 nM | Active | Active | – | –
2 | Cc1noc(C)c1-c1ccc2c(c1)C(c1ccccc1)N(Cc1cn(CCOCCOCCOCC(=O)Nc3cccc4c3CN(C3CCC(=O)NC3=O)C4=O)nn1)C(=O)N2C (stereo unspecified) | 100% | Active | Active | – | 22.1 nM | – | Active | – | –
3 | Cc1noc(C)c1-c1ccc2c(c1)C(c1ccccc1)N(CCCCCCC(=O)Nc1cccc3c1CN(C1CCC(=O)NC1=O)C3=O)C(=O)N2C (stereo unspecified) | 96% | – | – | – | 118 nM | – | – | – | –
4 | Cc1noc(C)c1-c1ccc2c(c1)C(c1ccccc1)N(Cc1cn(CCOCCOCC(=O)Nc3cccc4c3C(=O)N(C3CCC(=O)NC3=O)C4=O)nn1)C(=O)N2C (stereo unspecified) | 93% | Active | Active | 1660 nM | 67.7 nM | – | Active | – | –
5 | Cc1noc(C)c1-c1ccc2c(c1)C(c1ccccc1)N(CC(=O)NCCCCC(=O)Nc1cccc3c1CN(C1CCC(=O)NC1=O)C3=O)C(=O)N2C (stereo unspecified) | 91% | – | – | – | 134 nM | – | – | – | –
6 | Cc1noc(C)c1-c1ccc2c(c1)C(c1ccccc1)N(CCCCCC(=O)Nc1cccc3c1CN(C1CCC(=O)NC1=O)C3=O)C(=O)N2C (stereo unspecified) | 93% | – | – | – | 135 nM | – | – | – | –
7 | Cc1noc(C)c1-c1ccc2c(c1)C(c1ccccc1)N(CC(=O)NCCCCCC(=O)Nc1cccc3c1CN(C1CCC(=O)NC1=O)C3=O)C(=O)N2C (stereo unspecified) | 98% | – | – | – | 99.1 nM | – | – | – | –
8 | Cc1noc(C)c1-c1ccc2c(c1)C(c1ccccc1)N(CC(=O)NCCC(=O)Nc1cccc3c1CN(C1CCC(=O)NC1=O)C3=O)C(=O)N2C (stereo unspecified) | 94% | – | – | – | 132 nM | – | – | – | –
9 | Cc1noc(C)c1-c1ccc2c(c1)C(c1ccccc1)N(C)C(=O)N2 (stereo unspecified) | – | – | – | – | – | – | – | 44 nM | –
10 | Cc1noc(C)c1-c1ccc2c(c1)C(c1ccccc1)N(CC(=O)NCCCCCCC(=O)Nc1cccc3c1CN(C1CCC(=O)NC1=O)C3=O)C(=O)N2C (stereo unspecified) | 100% | – | – | – | 80.6 nM | – | – | – | –
11 | Cc1noc(C)c1-c1ccc2c(c1)C(c1ccccc1)N(Cc1cn(CCOCCOCCOCCOCC(=O)Nc3cccc4c3CN(C3CCC(=O)NC3=O)C4=O)nn1)C(=O)N2C (stereo unspecified) | 100% | Active | Active | – | 22.6 nM | – | Active | – | –
12 | Cc1noc(C)c1-c1ccc2c(c1)C(c1ccccc1)N(Cc1cn(CCOCCOCCOCC(=O)Nc3cccc4c3C(=O)N(C3CCC(=O)NC3=O)C4=O)nn1)C(=O)N2C (stereo unspecified) | 86% | Active | Active | 1750 nM | 68.5 nM | – | Active | – | –
13 | Cc1noc(C)c1-c1ccc2c(c1)C(c1ccccc1)N(CCCCC(=O)Nc1cccc3c1CN(C1CCC(=O)NC1=O)C3=O)C(=O)N2C (stereo unspecified) | 90% | – | – | – | 144 nM | – | – | – | –
14 | Cc1noc(C)c1-c1ccc2c(c1)C(c1ccccc1)N(Cc1cn(CCOCC(=O)Nc3cccc4c3CN(C3CCC(=O)NC3=O)C4=O)nn1)C(=O)N2C (stereo unspecified) | 99% | Active | Active | 1830 nM | 14.2 nM | – | Active | – | –
15 | Cc1sc2c(c1C)C(c1ccc(Cl)cc1)=N[C@@H](CC(=O)OC(C)(C)C)c1nnc(C)n1-2 | – | Active | Active | – | – | – | Active | – | –
16 | Cc1noc(C)c1-c1ccc2c(c1)C(c1ccccc1)N(CC(=O)NCCCCCCCC(=O)Nc1cccc3c1CN(C1CCC(=O)NC1=O)C3=O)C(=O)N2C (stereo unspecified) | 96% | – | – | – | 68.3 nM | – | – | – | –
17 | Cc1noc(C)c1-c1ccc2c(c1)C(c1ccccc1)N(Cc1cn(CCOCCOCCOCCOCC(=O)Nc3cccc4c3C(=O)N(C3CCC(=O)NC3=O)C4=O)nn1)C(=O)N2C (stereo unspecified) | 60% | – | – | – | 173 nM | – | – | – | –
18 | Cc1noc(C)c1-c1ccc2c(c1)C(c1ccccc1)N(Cc1cn(CCOCCOCC(=O)Nc3cccc4c3CN(C3CCC(=O)NC3=O)C4=O)nn1)C(=O)N2C (stereo unspecified) | 100% | Active | Active | – | 15.4 nM | – | Active | – | –
19 | Cc1noc(C)c1-c1ccc2c(c1)C(c1ccccc1)N(CC(=O)NCCCC(=O)Nc1cccc3c1CN(C1CCC(=O)NC1=O)C3=O)C(=O)N2C (stereo unspecified) | 89% | – | – | – | 138 nM | – | – | – | –
20 | Cc1noc(C)c1-c1ccc2c(c1)C(c1ccccc1)NC(=O)N2C (stereo unspecified) | 100% | Active | Active | 3260 nM | 46.4 nM | – | Active | – | inactive
